According to ChEMBL document CHEMBL5120943, “Discovery of Novel Pyrazolopyrimidines as Potent, Selective, and Orally Bioavailable Inhibitors of ALK2” (ACS Med Chem Lett, 2022):

Tests used:
Activin receptor type-1 [1] = target: T1, Activin receptor type-1 (Homo sapiens, UniProt Q04771); assay: Inhibition of ALK2 in human HeLa cells assessed as reduction in BMP-7 induced SMAD1 phosphorylation incubated for 1 hr followed BMP-7 stimulation for 30 mins by HTRF assay; assay type: cell-based
T1 sequence (Q04771 whole entry): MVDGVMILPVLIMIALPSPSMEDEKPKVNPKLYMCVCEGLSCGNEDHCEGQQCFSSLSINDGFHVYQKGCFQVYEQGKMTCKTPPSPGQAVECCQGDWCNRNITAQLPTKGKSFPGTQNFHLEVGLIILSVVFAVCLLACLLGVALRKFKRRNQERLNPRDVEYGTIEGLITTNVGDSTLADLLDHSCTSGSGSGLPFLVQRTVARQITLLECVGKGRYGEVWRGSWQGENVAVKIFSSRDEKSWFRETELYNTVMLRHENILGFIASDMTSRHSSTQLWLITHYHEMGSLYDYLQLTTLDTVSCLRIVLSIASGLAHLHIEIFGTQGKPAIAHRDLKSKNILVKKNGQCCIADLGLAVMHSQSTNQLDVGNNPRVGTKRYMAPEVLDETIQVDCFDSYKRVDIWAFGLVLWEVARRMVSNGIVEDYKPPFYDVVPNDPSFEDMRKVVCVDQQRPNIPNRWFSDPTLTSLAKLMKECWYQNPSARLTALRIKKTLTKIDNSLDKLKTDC
Outline: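 HeLa cells were stimulated with BMP7. Inhibition of BMP7-induced SMAD1 phosphorylation was read by HTRF and an IC50 was derived.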

Activin receptor type-1 [2] = target: T1, Activin receptor type-1; assay: Inhibition of human recombinant N-terminal GST tagged ALK2 (147 to end residues) expressed in baculovirus infected in Sf9 cells assessed as loss of peptide phosphorylation activity using peptide substrate in presence of ATP and measured after 3 hrs by HTRF assay
Outline: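 HTRF activity assay measuring loss of ALK2 phosphorylation of a peptide substrate. IC50 values were determined.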

Hepcidin = target: T2, Hepcidin (Homo sapiens, UniProt P81172); assay: Inhibition of Hepcidin in human Huh-7 cells assessed as inhibition of BMP-7 induced hepcidin production incubated for 16 to 24 hrs by ELISA method; assay type: cell-based
T2 sequence (P81172 whole entry): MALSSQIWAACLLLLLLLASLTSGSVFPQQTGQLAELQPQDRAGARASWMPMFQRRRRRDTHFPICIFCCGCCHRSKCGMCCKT
Outline: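 Huh7 liver cells were stimulated with BMP7. Inhibition of secreted hepcidin was measured and an IC50 was derived.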

IC50 (Activin receptor type-1 [1]) [nM]	IC50 (Activin receptor type-1 [2]) [nM]	IC50 (Hepcidin) [nM]	SMILES
119	1.3		COC(=O)N1C[C@@H](C)N(c2ncc3[nH]nc(-c4ccc(N5CCN(C)CC5)c(F)c4)c3n2)[C@@H](C)C1
		58	COC(=O)N1C[C@@H](C)N(c2ncc3[nH]nc(-c4ccc(N5CCN(C)CC5)nc4)c3n2)[C@@H](C)C1
661	8		CC(C)C(=O)N1C[C@@H](C)N(c2ncc3[nH]nc(-c4ccc(N5CCN[C@H](C)C5)nc4)c3n2)[C@@H](C)C1
350	6.4		C[C@@H]1CN(c2ccc(-c3n[nH]c4cnc(N5[C@H](C)CN(C(=O)N(C)C)C[C@@H]5C)nc34)cn2)CCN1
346	7.3		COCC(=O)N1C[C@@H](C)N(c2ncc3[nH]nc(-c4ccc(N5CCN[C@H](C)C5)nc4)c3n2)[C@@H](C)C1

Continued, compound first:

SMILES	IC50 (Activin receptor type-1 [1]) [nM]	IC50 (Activin receptor type-1 [2]) [nM]	IC50 (Hepcidin) [nM]
CC1CCCCN1c1ncc2[nH]nc(-c3ccc(N4CCN[C@H](C)C4)nc3)c2n1 (some centres not stated)		8.1	
C[C@@H]1CN(c2ccc(-c3n[nH]c4cnc(N5CCCCC5)nc34)cn2)CCN1		8.1	
C[C@@H]1CN(c2ccc(-c3n[nH]c4cnc(N5CCCCC5)cc34)cn2)CCN1		77	
